This note sets out measurements from ChEMBL document CHEMBL1126201, “Synthesis, characterization, and biological evaluation of a novel class of N-(arylethyl)-N-alkyl-2-(1-pyrrolidinyl)ethylamines: structural requirements and binding affinity at the sigma receptor” (J Med Chem, 1992).

For orientation: Ki means a measure of affinity in units of concentration, obtained from inhibition or displacement. Low values mean tighter binding, high ones weaker binding.

Assay [1] addresses Kappa-type opioid receptor (Cavia porcellus, UniProt P41144). The assay is described as follows: Ability to displace [3H]bremazocine from opioid receptor kappa in guinea pig brain membranes; No inhibition. In kind it is cell membranes. The method in brief: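 Kappa sites labeled with 2 nM [3H]bremazocine on guinea pig brain P2 membranes (500 µg protein) in 10 mM Tris-HCl pH 7.4, 0.5 mL, with 100 nM DAGO and 100 nM DSTLE to mask mu/delta; 90 min at 25 °C. Terminated by ice-cold buffer and glass-fiber filtration. Screened at 100, 1000 and 10,000 nM; duplicates.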

Assay [2] has as its system Glutamate [NMDA] receptor. The assay is described as follows: Ability to displace [3H]TCP from PCP receptor in guinea pig membranes; No inhibition. In kind it is cell membranes, Cavia porcellus. A digest of the protocol: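 Guinea pig brain crude P2 membranes (500 µg protein) incubated with 5 nM [3H]TCP in 5 mM Tris-HCl pH 7.4, 0.5 mL, 60 min at 4 °C; stopped by ice-cold buffer and filtration through polyethylenimine-soaked (0.3%) glass-fiber filters, washed twice. Nonspecific binding with 10 µM cyclazocine. Screened at 100, 1000 and 10,000 nM; duplicates.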

A further assay has as its target D(2) dopamine receptor (Rattus norvegicus, UniProt P61169). The assay is described as follows: Ability to displace [3H]sulpiride from dopamine receptor D2 in rat brain. The format is tissue-based. A digest of the protocol:
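Rat (male Sprague-Dawley) brain P2 membranes, 500 µg protein, with 5 nM [3H]-(-)-sulpiride in 50 mM Tris-HCl pH 7.7 + 120 mM NaCl, 60 min at 25 °C; haloperidol 1 µM for nonspecific binding; filtration, two washes.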

In assay [3] the target is Glutamate [NMDA] receptor. The assay is described as follows: Ability to displace [3H]TCP from PCP receptor in guinea pig membranes. The format is cell membranes, Cavia porcellus. A digest of the protocol: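 Guinea pig brain (minus cerebella) crude P2 membranes, 500 µg protein, incubated with 5 nM [3H]TCP in 5 mM Tris-HCl pH 7.4 for 60 min at 4 °C. Filtered on polyethylenimine-soaked glass-fiber filters; nonspecific binding defined with 10 µM cyclazocine. […] Duplicates, 2–3 experiments; IC50 converted to Ki by Cheng-Prusoff (Kd 25 nM).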

Sequence of Kappa-type opioid receptor (P41144 whole entry): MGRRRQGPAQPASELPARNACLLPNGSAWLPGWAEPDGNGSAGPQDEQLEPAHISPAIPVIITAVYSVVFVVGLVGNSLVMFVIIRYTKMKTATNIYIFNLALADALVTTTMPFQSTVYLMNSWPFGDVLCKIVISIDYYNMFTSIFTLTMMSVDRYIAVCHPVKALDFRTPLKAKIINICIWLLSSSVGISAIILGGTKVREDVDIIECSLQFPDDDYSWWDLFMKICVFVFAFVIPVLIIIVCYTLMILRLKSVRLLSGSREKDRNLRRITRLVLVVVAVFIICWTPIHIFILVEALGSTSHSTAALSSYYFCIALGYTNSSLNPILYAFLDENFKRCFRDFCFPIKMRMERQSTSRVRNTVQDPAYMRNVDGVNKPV
Sequence of D(2) dopamine receptor (P61169 whole entry): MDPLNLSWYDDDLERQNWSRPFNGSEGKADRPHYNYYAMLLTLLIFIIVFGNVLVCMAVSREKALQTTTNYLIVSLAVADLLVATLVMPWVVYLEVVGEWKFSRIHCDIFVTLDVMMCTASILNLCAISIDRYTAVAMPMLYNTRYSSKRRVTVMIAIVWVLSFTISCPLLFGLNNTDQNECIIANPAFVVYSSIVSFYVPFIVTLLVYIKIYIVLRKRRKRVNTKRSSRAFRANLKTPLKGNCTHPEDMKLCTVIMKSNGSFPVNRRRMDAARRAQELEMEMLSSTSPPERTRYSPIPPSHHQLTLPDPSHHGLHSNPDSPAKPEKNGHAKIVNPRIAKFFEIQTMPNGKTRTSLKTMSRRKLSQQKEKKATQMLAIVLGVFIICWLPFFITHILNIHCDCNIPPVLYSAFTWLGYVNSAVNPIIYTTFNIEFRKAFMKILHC

`CCN(CCc1ccc(Cl)c(Cl)c1)CCN1CCCC1`: the inhibition constant (Ki) result in assay [1] was “Not Active”; in assay [2], “Not Active”; on D(2) dopamine receptor, 1.66 µM.

As for `CN(CCc1cccc(Cl)c1)CCN1CCCC1`, the values for the Ki result (in assay [1]; in assay [2]; on D(2) dopamine receptor) were “Not Active”, “Not Active” and 6.5 µM, respectively.

For `CN(CCc1ccc(Cl)c(Cl)c1)CCN1CCCCC1`, the Ki entry in assay [1] is “Not Active”; in assay [2] it was “Not Active”; at D(2) dopamine receptor, 1.21 µM.

Consider `CN(CCN1CCCC1)Cc1ccc(Cl)c(Cl)c1`, for which the inhibition constant Ki result in assay [1] is “Not Active”; in assay [2], “Not Active”; on D(2) dopamine receptor, 1.3 µM.

As for `CCN(CC)CCN(C)CCc1ccc(Cl)c(Cl)c1`, the Ki entry is “Not Active” in assay [1], “Not Active” in assay [2] and 3.01 µM at D(2) dopamine receptor.

For `CN(CCc1ccc(Cl)c(Cl)c1)CCN1CCCC1`, the results for the Ki entry (in assay [1]; in assay [2]; at D(2) dopamine receptor) were “Not Active”, “Not Active” and 1.11 µM, respectively.

As for `C[C@@H](CN1CCCC1)N(C)CCc1ccc(Cl)c(Cl)c1`, the Ki result is “Not Active” in assay [1], 3.04 µM in assay [3] and 11.2 µM at D(2) dopamine receptor.

`CN(CCc1ccc(Cl)c(Cl)c1)CCN1CCCCCC1`: the Ki entry was “Not Active” in assay [1], 6.94 µM in assay [3] and 6.75 µM at D(2) dopamine receptor.
